# Results published in article PMC6916675 (Cancer Management and Research, 2019).
# Entries after “also recorded” stand apart in the source; their conditions may differ.
# Legend:
# [1] = test system: advanced solid or hematologic malignancies; assay: Antitumor efficacy; assay type: in vivo, human
# Procedure, shortened: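 Investigators assessed response by RECIST 1.1, RANO, updated IWCLL or PCWG2 criteria. Solid tumours were restaged by CT or MRI after cycles 2, 4, 6, 9 and 12, every 6 cycles thereafter, and at end of treatment. Patients meeting IWCLL criteria but with persistent lymphocytosis were classed non-IWCLL. Best overall response frequency was tabulated. BA/FE substudy: 12 solid-tumour patients (GBM excluded).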
# [2] = Safety and tolerability in Phase I patients; assay type: in vivo, human
# [3] = Bioavailability/food effect; assay type: in vivo, human; details: single oral dose with high-fat meal vs fasted
# pAKT = assay: Immunohistochemistry of paired tumor biopsies, pAKT; assay type: in vivo, human; details: before treatment vs after approximately 15 days of treatment
# p4EBP1 = assay: Immunohistochemistry of paired tumor biopsies, p4EBP1; assay type: in vivo, human; details: before treatment vs after approximately 15 days of treatment
# [4] = Distribution of CC-115 to GBM tumor tissue; assay type: in vivo; details: human, GBM tumor tissue and plasma, oral, 10 mg BID
# mTORC2 (pAKT.S473) = assay: pAKT biomarker inhibition in stimulated blood monocytes; assay type: in vivo, human
# Procedure, shortened: (§1)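 Blood sampled predose and up to 5 hrs postdose on cycle 1 days 1 and 15, plus around tumour biopsy (days 15–21). Markers: p4E-BP1 T37/T46 (mTORC1) and pAKT S473 (mTORC2). In Part B, CD14+ monocytes were stimulated with anti-IgD plus lipopolysaccharide (37°C, 15 min) and analysed by flow cytometry. Signal was expressed as molecules of equivalent fluorescein.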
# [5] = Plasma pharmacokinetics of CC-115; assay type: in vivo, human; details: for AUC(0-inf) / Vd/F / AUC / Cmax / Tmax: human, plasma, oral; for Cmax: Plasma Cmax, mean (CV%); for Tmax: Plasma Tmax, median (min, max)
# mTORC1 (p4E-BP1.T37/T46) = assay: p4E-BP1 biomarker inhibition in stimulated blood monocytes; assay type: in vivo, human
# Procedure, shortened: as §1
# [6] = Urinary excretion of CC-115; assay type: in vivo, human; details: for Fe (fraction excreted unchanged in urine), mean (CV%) / Urine Ae24, mean (CV%): first dose
# [7] = Part A, efficacy evaluable n=39
# [8] = Part A, repeat once-daily administration
# [9] = patient with endometrial cancer (complete response)
# [10] = 8 mg, first dose, 8 mg QD, n = 6
# [11] = 8 mg, multiple doses, 8 mg QD, n = 7
# [12] = 10 mg, first dose, 10 mg BID, n = 6
# [13] = 10 mg, multiple doses, 10 mg BID, n = 7
# [14] = 15 mg, first dose, 15 mg BID, n = 6
# [15] = 15 mg, multiple doses, 15 mg BID, n = 5
# [16] = 16 mg, first dose, 16 mg QD, n = 6
# [17] = 16 mg, multiple doses, 16 mg QD, n = 8
# [18] = 25 mg, first dose, 25 mg QD, n = 7
# [19] = 25 mg, multiple doses, 25 mg QD, n = 5
# [20] = 40 mg, first dose, 40 mg QD, n = 6
# [21] = 40 mg, multiple doses, 40 mg QD, n = 4
compound,measurement,setting,value
CCN1C(=O)CNc2ncc(-c3ccc(-c4nc[nH]n4)nc3C)nc21 [CC-115],"Stable disease, patients",[1]; BA/FE substudy,4 patients
same,"Partial response (unconfirmed), patients","[1]; BA/FE substudy, breast carcinoma (5 patients)",2 patients
same,"Stable disease, patients","[1]; BA/FE substudy, breast malignancies",1 patients
same,"Stable disease, patients","[1]; BA/FE substudy, ovarian malignancies",2 patients
same,"Stable disease, patients","[1]; BA/FE substudy, rectal malignancies",1 patients
same,Disease control rate (DCR),[1]; [7],51%
same,Overall response rate (ORR),[1]; [7],5%
same,6-month PFS,"[1]; Part B, CLL/SLL",86%
same,Best response of SD by IWCLL and non-IWCLL criteria,"[1]; Part B, CLL/SLL, June 2017",25%
same,PR by IWCLL criteria,"[1]; Part B, CLL/SLL, June 2017",25%
same,PR by non-IWCLL criteria (persistent lymphocytosis),"[1]; Part B, CLL/SLL, June 2017",38%
same,Best response of SD,"[1]; Part B, CRPC, 11 efficacy evaluable patients",64%
same,6-month PFS rate,"[1]; Part B, ES",0%
same,Best response of SD,"[1]; Part B, ES n=9",22%
same,Best response of nonprogression,"[1]; Part B, GBM, 14 evaluable patients",21%
same,Best response of SD,"[1]; Part B, HNSCC n=17",53%
same,Time in complete remission / tumor-free,"[1]; one patient with endometrial cancer, 10 mg BID reduced to 8 mg BID",> 4 years
same,Drug-related AE: diarrhea,[2]; Part A,25%
same,Drug-related AE: fatigue,[2]; Part A,50%
same,Drug-related AE: hyperglycemia,[2]; Part A,23%
same,Drug-related AE: nausea,[2]; Part A,41%
same,Drug-related AE: vomiting,[2]; Part A,41%
same,"Grade 3 toxicities, patients",[2]; Part A,41%
same,Grade 3 toxicity: fatigue,[2]; Part A,7%
same,Grade 3 toxicity: hypertriglyceridemia,[2]; Part A,5%
same,Grade 3 toxicity: hypophosphatemia,[2]; Part A,7%
same,Grade 3 toxicity: maculopapular rash,[2]; Part A,5%
same,Grade 3 toxicity: stomatitis,[2]; Part A,5%
same,Patients requiring dose reduction from initially assigned dose levels,[2]; Part A,39%
same,Patients requiring drug interruption,[2]; Part A,93%
same,Patients who discontinued treatment due to AEs,[2]; Part A,7%
same,Patients with ≥1 drug-related AE,[2]; Part A,93%
same,Dose-limiting toxicities (increased transaminases and stomatitis),"[2]; Part A, 15 mg BID",2 DLTs
same,"Dose-limiting toxicity (thrombocytopenia), patients","[2]; Part A, 16 mg QD",1 patient
same,"Dose-limiting toxicity (stomatitis), patients","[2]; Part A, 25 mg QD",1 patient
same,"Dose-limiting toxicities (hyperglycemia, asthenia, and fatigue), patients","[2]; Part A, 40 mg QD",2 of 6 patients
same,Maximum-tolerated dose (MTD),"[2]; Part A, once-daily schedule",25 mg QD
same,Non-tolerated dose (NTD),"[2]; Part A, once-daily schedule",40 mg QD
same,Maximum-tolerated dose (MTD),"[2]; Part A, twice-daily schedule",10 mg BID
same,Non-tolerated dose (NTD),"[2]; Part A, twice-daily schedule",15 mg BID
same,"Patients requiring ≥1 dose reduction, range over cohorts",[2]; Part B overall,40–93%
same,Patients with dose reductions,"[2]; Part B, GBM",93%
same,Decrease in Cmax on co-administration of the tablet with food,[3],~ 40%
same,Delay in Tmax on co-administration of the tablet with food,[3],3.5 h
same,Total exposure (AUC∞) fed versus fasted,[3],similar; also recorded: comparable
same,Inhibition of pAKT in paired tumor biopsies,pAKT,"Moderate, not statistically significant, inhibition"
same,Inhibition of p4EBP1 in paired tumor biopsies,p4EBP1,"Moderate, not statistically significant, inhibition"
same,Kp,[4],0.713
same,Median biomarker (pAKT),"mTORC2 (pAKT.S473); 10 mg BID cohort, after 3 hrs",84%
same,Dose above which mTORC2 (pAKT) was inhibited in peripheral blood monocytes,mTORC2 (pAKT.S473); [8],> 4 mg QD
same,Median decrease of pAKT,"mTORC2 (pAKT.S473); Part B, 10 mg BID, day 15",80%
same,Inhibition of pAKT,mTORC2 (pAKT.S473); [9],85%
same,Time for which pAKT inhibition was sustained,mTORC2 (pAKT.S473); postdose,at least 5 hrs
same,AUC(0-inf),[5]; 8 mg,237 ng·h/mL
same,Vd/F,[5]; 8 mg,294 L
same,AUC,"[5]; 8 mg, Plasma AUC12, mean (CV%), first dose, 8 mg QD, n = 6",180 ng·h/mL
same,AUC,"[5]; 8 mg, Plasma AUC24, mean (CV%), first dose, 8 mg QD, n = 6",236 ng·h/mL
same,Cmax,[5]; [10],36.1 ng/mL
same,Cmax,[5]; [11],40.9 ng/mL
same,Tmax,[5]; [10],1.5 h
same,Tmax,[5]; [11],1.5 h
same,AUC(0-inf),[5]; 10 mg,605 ng·h/mL
same,Vd/F,[5]; 10 mg,189 L
same,Cmax,[5]; [12],51.8 ng/mL
same,Cmax,[5]; [13],75.2 ng/mL
same,Tmax,[5]; [12],2.25 h
same,Tmax,[5]; [13],1.42 h
same,AUC(0-inf),[5]; 15 mg,1310 ng·h/mL
same,Vd/F,[5]; 15 mg,173 L
same,Cmax,[5]; [14],134 ng/mL
same,Cmax,[5]; [15],162 ng/mL
same,Tmax,[5]; [14],1.04 h
same,Tmax,[5]; [15],1.52 h
same,AUC(0-inf),[5]; 16 mg,625 ng·h/mL
same,Vd/F,[5]; 16 mg,264 L
same,Cmax,[5]; [16],88.7 ng/mL
same,Cmax,[5]; [17],118 ng/mL
same,Tmax,[5]; [16],2.95 h
same,Tmax,[5]; [17],1.65 h
same,AUC(0-inf),[5]; 25 mg,1910 ng·h/mL
same,Vd/F,[5]; 25 mg,149 L
same,Cmax,[5]; [18],173 ng/mL
same,Cmax,[5]; [19],198 ng/mL
same,Tmax,[5]; [18],3 h
same,Tmax,[5]; [19],1.52 h
same,AUC(0-inf),[5]; 40 mg,2130 ng·h/mL
same,Vd/F,[5]; 40 mg,201 L
same,Cmax,[5]; [20],167 ng/mL
same,Cmax,[5]; [21],244 ng/mL
same,Tmax,[5]; [20],2.25 h
same,Tmax,[5]; [21],3 h
same,Increase of Cmax and AUC∞ with dose,[5]; single and multiple doses ranging from 4 to 40 mg,"linear, dose-proportional"
same,Median biomarker (p4E-BP1),"mTORC1 (p4E-BP1.T37/T46); 10 mg BID cohort, after 3 hrs",35%
same,Dose above which mTORC1 (p4E-BP1) was inhibited in peripheral blood monocytes,mTORC1 (p4E-BP1.T37/T46); [8],> 4 mg QD
same,Median decrease of p4E-BP1,"mTORC1 (p4E-BP1.T37/T46); Part B, 10 mg BID, day 15",34%
same,Inhibition of p4E-BP1,mTORC1 (p4E-BP1.T37/T46); [9],51%
same,Time for which p4E-BP1 inhibition was sustained,mTORC1 (p4E-BP1.T37/T46); postdose,at least 5 hrs
same,Excreted in urine,[6]; Part A,Less than 1%
same,"Fe (fraction excreted unchanged in urine), mean (CV%)","[6]; 8 mg QD, n = 6",0.25 (66) %
same,"Urine Ae24, mean (CV%)","[6]; 8 mg QD, n = 6","19,748 (66) ng"
same,"Fe (fraction excreted unchanged in urine), mean (CV%)","[6]; 10 mg BID, n = 6",0.53 (108) %
same,"Urine Ae24, mean (CV%)","[6]; 10 mg BID, n = 6","53,259 (108) ng"
same,"Fe (fraction excreted unchanged in urine), mean (CV%)","[6]; 15 mg BID, n = 6",0.72 (53) %
same,"Urine Ae24, mean (CV%)","[6]; 15 mg BID, n = 6","107,283 (53) ng"
same,"Fe (fraction excreted unchanged in urine), mean (CV%)","[6]; 16 mg QD, n = 6",0.33 (108) %
same,"Urine Ae24, mean (CV%)","[6]; 16 mg QD, n = 6","52,491 (108) ng"
same,"Fe (fraction excreted unchanged in urine), mean (CV%)","[6]; 25 mg QD, n = 7",0.41 (79) %
same,"Urine Ae24, mean (CV%)","[6]; 25 mg QD, n = 7","103,312 (79) ng"
same,"Fe (fraction excreted unchanged in urine), mean (CV%)","[6]; 40 mg QD, n = 6",0.34 (55) %
same,"Urine Ae24, mean (CV%)","[6]; 40 mg QD, n = 6","136,157 (55) ng"
